Results gathered from unrelated publications.
Lines come from different studies, so protocols differ.
Organism: Bacillus subtilis
Effect on: microbial growth

For `Cc1cccc(NCc2ccc(Oc3ccccn3)cc2)c1`, the MIC was over 3.1 µg/mL.
`CCCCC[P+](/C=C(/c1ccccc1)c1cc(Cl)ccc1OC)(CCCCC)CCCCC` has an MIC of 2 µM (21 h).
The MIC of `O=C(O)CN1C(=O)/C(=C/c2c3ccccc3c(-c3ccc(N(c4ccccc4)c4ccccc4)cc3)c3ccccc23)SC1=S` is reported as over 1000 µg/mL (broth dilution; ATCC6633).
For `O=C(O)c1ccc(-n2cc(/C=N/Nc3ccc(C(F)(F)F)cc3)c(-c3cccc(F)c3)n2)cc1`, the MIC was 12.5 µg/mL (ATCC6623).
`O=C(O)CN1C(=O)/C(=C/c2ccc(-c3ccc(N(c4ccccc4)c4ccccc4)cc3)cc2)SC1=S` gave an MIC of 1.95 µg/mL (broth dilution; ATCC6633).
`COc1cc(O)c2c(c1)/C=C/C[C@H](O)[C@H](O)C(=O)/C=C/C[C@H](C)OC2=O` gave an MIC of over 500 µg/mL.
The MIC of `O=C(Nc1ccc2c(c1)OC(F)(F)O2)Nc1ccc(Cl)c(C(F)(F)F)c1` is reported as 1 µM (168).
For `Fc1ccc(NCc2ccc(Oc3ccccn3)cc2)cc1`, the MIC was 1.6 µg/mL.
For `C/C=C(\C)c1cc(OC(=O)c2c(C)c(Cl)c(O)c(Cl)c2O)c(C)c(O)c1C(=O)O`, the MIC was 64 µg/mL (broth dilution; BS01).
`CC1CCN(CCCN2/C(=C/c3cc[n+](C)c4ccccc34)Sc3ccccc32)CC1.[I-]` gave an MIC of 4 µg/mL (broth dilution; 168).
For `CCCCOC(=O)c1cc(O)c(O)c(O)c1`, the MIC was over 200 µM (broth dilution; ATCC6633).
For `O=C(O)c1ccc(-n2cc(/C=N/N(Cc3ccccc3)Cc3ccccc3)c(-c3ccc(F)cc3)n2)cc1`, the MIC was 6.25 µg/mL (ATCC6623).
The MIC of `O=C(O)CN1C(=O)/C(=C/c2ccc(-c3ccc(N(c4ccccc4)c4ccccc4)cc3)cc2)NC1=S` is reported as 3.9 µg/mL (broth dilution; ATCC6633).
`C[n+]1c(/C=C/c2ccc(O)cc2)cc(/C=C2\Sc3ccccc3N2CCCN2CCOCC2)c2ccccc21.[I-]` has an MIC of 4 µg/mL (broth dilution; 168).
The MIC of `CCCC[P+](/C=C(/c1ccccc1)c1cc(Cl)ccc1OC)(CCCC)CCCC` is reported as 1 µM (21 h).
The MIC of `O=C(O)c1ccc(-n2cc(/C=N/Nc3cccc(Cl)c3)c(-c3cccc(F)c3)n2)cc1` is reported as 12.5 µg/mL (ATCC6623).
The MIC of `CC1=NN(CNc2ccccc2[N+](=O)[O-])C(=O)C1=NNn1c(-c2ccccc2)nc2ccccc2c1=O` is reported as 50.4 µM (broth dilution; 24 h).
`c1ccc(NCc2ccc(Oc3ccccn3)cc2)cc1` gave an MIC of 1.6 µg/mL.
With `O=C(O)c1ccc(-n2cc(/C=N/N(c3ccccc3)c3ccccc3)c(-c3cccc(F)c3)n2)cc1` the MIC was 1.56 µg/mL (ATCC6623).
